From ChEMBL document CHEMBL3396952, “Structural and biological evaluation of a novel series of benzimidazole inhibitors of Francisella tularensis enoyl-ACP reductase (FabI)” (Bioorg Med Chem Lett, 2015) come the findings set out here.

Experiment [1] relates to Staphylococcus aureus. Put plainly: Antimicrobial activity against Staphylococcus aureus ATCC 29213 measured after overnight incubation by microdilution method. It counts as functional. (Broth dilution looks for growth in wells or tubes with falling amounts of substance.)
Experiment [2] has as its system Staphylococcus aureus. Description: Antimicrobial activity against methicillin-resistant Staphylococcus aureus ATCC 43300 measured after overnight incubation by microdilution method. It counts as functional.
The subject of the next experiment is Francisella tularensis. Put plainly: Antimicrobial activity against Francisella tularensis Utah 112 measured after overnight incubation by microdilution method. Format: functional.
Experiment [3] relates to Escherichia coli. Put plainly: Antimicrobial activity against TolC-deficient Escherichia coli measured after overnight incubation by microdilution method. Format: functional.
Experiment [4] deals with Escherichia coli. Description: Antimicrobial activity against wild-type Escherichia coli BW25113 measured after overnight incubation by microdilution method. It counts as functional.
Experiment [5] in a line: Inhibition of N-terminus His-tagged Francisella tularensis subsp. Tularensis Schu4 Fab1 expressed in Escherichia coli […] (DE3) cells assessed as conversion of crotonyl-CoA and NADH to butyryl-CoA and NAD+ preincubated for 30 mins by fluorescence analysis. Also noted: species or system Francisella tularensis subsp. tularensis SCHU S4. An outline of the steps: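 Experimental Ki came from varying crotonyl-CoA against inhibitor concentration at saturating NADH (200 µM). Calculated Ki used Cheng-Prusoff, IC50 = Ki(1+[S]/Km), with [S]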

In brackets after ≈: the same amount, converted by molar mass.

Take `CC(c1ccc(Cl)c(Cl)c1)n1cnc2cc3c(cc21)CC(C)(C)C3` (stereo not given): the MBC – broadly, the smallest concentration meeting the test's criterion for killing – was greater than 12.5 µg/mL against Staphylococcus aureus [1], greater than 12.5 µg/mL against Staphylococcus aureus [2] and greater than 25 µg/mL against Escherichia coli [3]. Also, the MIC (in general, the lowest concentration that inhibits growth of the organism) is 4.7 µg/mL (≈ 13.1 µM) with Staphylococcus aureus [1]; 4.7 µg/mL (≈ 13.1 µM) against Staphylococcus aureus [2]; greater than 12.5 µg/mL against Francisella tularensis; greater than 12.5 µg/mL in the experiment with Escherichia coli [3]; greater than 12.5 µg/mL against Escherichia coli [4]. Besides, the IC50 – broadly, the midpoint of a concentration-inhibition curve – in experiment [5] is 0.24 µM.

With `CC(c1ccc(Cl)c(Cl)c1)n1cnc2cc3c(cc21)CCC3` (stereo not given), the MBC in the experiment on Staphylococcus aureus [1] is greater than 25 µg/mL; in the experiment with Staphylococcus aureus [2] it was 12.5 µg/mL (≈ 37.7 µM); with Francisella tularensis it was 9.4 µg/mL (≈ 28.4 µM); in the experiment on Escherichia coli [3], 12.5 µg/mL (≈ 37.7 µM). Also, the MIC with Staphylococcus aureus [1] is 5.5 µg/mL (≈ 16.6 µM); with Staphylococcus aureus [2], 6.3 µg/mL (≈ 19 µM); in the experiment on Francisella tularensis, 3.9 µg/mL (≈ 11.8 µM); in the experiment with Escherichia coli [3], 3.1 µg/mL (≈ 9.36 µM); in the experiment on Escherichia coli [4] it was greater than 12.5 µg/mL. Further, the IC50 in experiment [5] is 0.018 µM.

For `Cc1cc2ncn(C(C)c3ccc(Cl)c(Cl)c3)c2cc1C` (stereo not given), the MIC in the experiment on Staphylococcus aureus [1] is 12.5 µg/mL (≈ 39.2 µM); against Staphylococcus aureus [2] it was 12.5 µg/mL (≈ 39.2 µM); against Francisella tularensis, greater than 12.5 µg/mL; in the experiment with Escherichia coli [3], 6.3 µg/mL (≈ 19.7 µM); in the experiment with Escherichia coli [4], greater than 12.5 µg/mL. Also, in experiment [5], the 50% inhibitory concentration (IC50) stood at 0.37 µM.

As to `COc1ccc(Cn2cnc3cc4c(cc32)CCCC4)cc1C`, the minimal bactericidal concentration (MBC) was 25 µg/mL (≈ 81.6 µM) in the experiment on Staphylococcus aureus [1], 6.3 µg/mL (≈ 20.6 µM) against Francisella tularensis and 9.4 µg/mL (≈ 30.7 µM) in the experiment with Escherichia coli [3]. For the same molecule, the MIC is 6.3 µg/mL (≈ 20.6 µM) in the experiment with Staphylococcus aureus [1]; 12.5 µg/mL (≈ 40.8 µM) against Staphylococcus aureus [2]; 3.1 µg/mL (≈ 10.1 µM) in the experiment with Francisella tularensis; 4.7 µg/mL (≈ 15.3 µM) in the experiment with Escherichia coli [3]; greater than 12.5 µg/mL with Escherichia coli [4]. Moreover, in experiment [5], the 50% inhibitory concentration (IC50) is 0.14 µM. The Ki (commonly the dissociation constant of the complex between target and ligand, obtained from inhibition or displacement) in experiment [5] stood at 0.13 µM.

On to `CC(c1ccc(Cl)c(Cl)c1)n1cnc2cc3c(cc21)CCCC3` (stereo not given), for which the minimal bactericidal concentration (MBC) in the experiment on Staphylococcus aureus [1] was 25 µg/mL (≈ 72.4 µM); with Staphylococcus aureus [2], 25 µg/mL (≈ 72.4 µM); against Francisella tularensis it was 25 µg/mL (≈ 72.4 µM); with Escherichia coli [3] it was 12.5 µg/mL (≈ 36.2 µM). Besides, the minimal inhibitory concentration (MIC) with Staphylococcus aureus [1] was 3.1 µg/mL (≈ 8.98 µM); in the experiment with Staphylococcus aureus [2], 3.1 µg/mL (≈ 8.98 µM); in the experiment on Francisella tularensis it was 3.1 µg/mL (≈ 8.98 µM); against Escherichia coli [4], greater than 12.5 µg/mL. In addition, in experiment [5], the half-maximal inhibitory concentration (IC50) was 0.014 µM.

Turning to `c1cc2c(cc1Cn1cnc3cc4c(cc31)CCCC4)OCO2`, the minimal bactericidal concentration (MBC) in the experiment with Staphylococcus aureus [1] was greater than 25 µg/mL; against Staphylococcus aureus [2], greater than 25 µg/mL; in the experiment on Francisella tularensis, 18.8 µg/mL (≈ 61.4 µM); against Escherichia coli [3], 25 µg/mL (≈ 81.6 µM). Moreover, the minimal inhibitory concentration (MIC) is 4.7 µg/mL (≈ 15.3 µM) against Staphylococcus aureus [1]; 6.3 µg/mL (≈ 20.6 µM) in the experiment on Staphylococcus aureus [2]; 4.7 µg/mL (≈ 15.3 µM) with Francisella tularensis; 9.4 µg/mL (≈ 30.7 µM) in the experiment with Escherichia coli [3]; greater than 12.5 µg/mL in the experiment with Escherichia coli [4]. Moreover, in experiment [5], the IC50 came out at 0.32 µM. Besides, the inhibitory constant (Ki) in experiment [5] amounted to 0.33 µM.

For `COc1ccc(Cn2cnc3cc4c(cc32)CCC4)cc1C`, the MIC in the experiment with Staphylococcus aureus [1] is greater than 12.5 µg/mL; in the experiment on Staphylococcus aureus [2] it was greater than 12.5 µg/mL; in the experiment with Francisella tularensis, 5.5 µg/mL (≈ 18.8 µM); against Escherichia coli [3] it was 12.5 µg/mL (≈ 42.8 µM); in the experiment on Escherichia coli [4], greater than 12.5 µg/mL. The same molecule registered a minimum bactericidal concentration (MBC) against Francisella tularensis of 12.5 µg/mL (≈ 42.8 µM). The IC50 in experiment [5] came to 0.005 µM.

On to `COc1ccc(Cn2cnc3cc4c(cc32)CCCC4)cc1OC`, for which the minimal inhibitory concentration (MIC) with Staphylococcus aureus [1], against Staphylococcus aureus [2], in the experiment on Francisella tularensis, in the experiment with Escherichia coli [3] and with Escherichia coli [4] was greater than 12.5 µg/mL throughout. The IC50 in experiment [5] stood at 1.36 µM. In experiment [5], the Ki was determined as 1.43 µM.

`Cc1cc2ncn(Cc3ccc(Cl)c(Cl)c3)c2cc1C`: the MIC against Staphylococcus aureus [2] was 50 µg/mL (≈ 164 µM); against Francisella tularensis, 7.8 µg/mL (≈ 25.6 µM); against Escherichia coli [3] it was 6.25 µg/mL (≈ 20.5 µM); in the experiment with Escherichia coli [4] it was greater than 200 µg/mL. In addition, in experiment [5], the concentration for half-maximal inhibition (IC50) turned out to be 0.3 µM.

With `CC(c1ccc(Cl)c(Cl)c1)n1cnc2cc3c(cc21)COC3` (stereo not given), the MIC against Staphylococcus aureus [1], against Staphylococcus aureus [2], against Francisella tularensis, with Escherichia coli [3] and against Escherichia coli [4] was greater than 12.5 µg/mL each time. The IC50 in experiment [5] worked out at 0.89 µM.
